Data from ChEMBL document CHEMBL1144298, “Novel 3-aminochromans as potential pharmacological tools for the serotonin 5-HT(7) receptor” (Bioorg Med Chem Lett, 2005).

Tests used:
[1] = target: 5-hydroxytryptamine receptor 7 (Rattus norvegicus, UniProt P32305); experiment: Binding affinity for rat serotonin 5-HT7 receptor expressed in Sf9 cells using [3H]5-HT radioligand
In short: (§1)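 In vitro radioligand binding on cloned receptors. For 5-HT7, cloned rat receptor expressed in Sf9 cells was labeled with [3H]5-HT. For 5-HT1A, cloned receptor expressed in CHO cells was labeled with [3H]8-OH-DPAT.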

[2] = target: 5-hydroxytryptamine receptor 7 (Rattus norvegicus) (UniProt P32305); experiment: Efficacy at the 5-HT7 receptor by measuring its effect on cAMP production in CHO cells; type: functional, cell-based
5-hydroxytryptamine receptor 7 (Rattus norvegicus), sequence (P32305 whole entry): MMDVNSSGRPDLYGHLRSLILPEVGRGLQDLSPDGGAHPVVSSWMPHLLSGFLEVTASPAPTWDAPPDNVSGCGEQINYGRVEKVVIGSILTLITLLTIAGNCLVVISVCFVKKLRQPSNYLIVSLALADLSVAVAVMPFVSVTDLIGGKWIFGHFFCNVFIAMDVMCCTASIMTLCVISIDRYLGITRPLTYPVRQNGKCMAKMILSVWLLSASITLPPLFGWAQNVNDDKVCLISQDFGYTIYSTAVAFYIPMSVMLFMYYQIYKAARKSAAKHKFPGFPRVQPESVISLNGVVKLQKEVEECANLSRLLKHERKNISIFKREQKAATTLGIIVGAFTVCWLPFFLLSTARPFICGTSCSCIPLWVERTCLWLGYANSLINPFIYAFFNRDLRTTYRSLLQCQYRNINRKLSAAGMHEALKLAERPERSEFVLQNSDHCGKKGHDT

Rattus norvegicus = species on record: Rattus norvegicus; experiment: Ratio of binding affinity for serotonin 5-HT1A to serotonin 5-HT7
[3] = Binding affinity for rat serotonin 5-HT1A receptor using [3H]8-OH-DPAT as radioligand expressed in CHO cells; type: cell-based; in short: as §1

5-hydroxytryptamine receptor 7, sequence (P32305 whole entry): as above

SMILES | Ki [1] | Efficacy [2] | Ratio (Rattus norvegicus) | Ki [3] | Efficacy ([2]; filed as antagonist)
CN(C)[C@@H]1COc2ccc(-c3ccccc3)cc2C1 | > 1000 nM |  |  |  | 
Cc1cccc(C)c1-c1ccc2c(c1)C[C@H](N(C)C)CO2 | 13.4 nM | 76% | 6 | 75.1 nM | 
O=S(=O)(c1ccc2cc[nH]c2c1)N1CCC[C@@H]1CCN1CCC(Oc2ccc(Cl)cc2)CC1 | 1.99 nM |  | 282 | 562 nM | Antagonist
COc1cccc(OC)c1-c1ccc2c(c1)C[C@H](N(C)C)CO2 | 367 nM |  |  |  | 
COc1c(-c2ccc3c(c2)C[C@H](N(C)C)CO3)ccc2ccccc12 | 75.9 nM |  | 8 | 594 nM | 
COc1cccc(OC)c1-c1cccc2c1OC[C@@H](N(C)C)C2 | 5.29 nM | 28% | > 189 | > 1000 nM | 
CCCN(CCC)[C@H]1COc2c(cccc2-c2c(OC)cccc2OC)C1 |  |  | 27 | 174 nM | 
CN(C)[C@@H]1COc2ccc(-c3c(O)cccc3O)cc2C1 | > 1000 nM |  |  |  | 
